Assay results of several laboratories.
Protocols differ between the studies behind these lines.
Target: Ephrin type-A receptor 1 (EPHA1, Homo sapiens, UniProt P21709)
Residues used in one study (P21709 26-976): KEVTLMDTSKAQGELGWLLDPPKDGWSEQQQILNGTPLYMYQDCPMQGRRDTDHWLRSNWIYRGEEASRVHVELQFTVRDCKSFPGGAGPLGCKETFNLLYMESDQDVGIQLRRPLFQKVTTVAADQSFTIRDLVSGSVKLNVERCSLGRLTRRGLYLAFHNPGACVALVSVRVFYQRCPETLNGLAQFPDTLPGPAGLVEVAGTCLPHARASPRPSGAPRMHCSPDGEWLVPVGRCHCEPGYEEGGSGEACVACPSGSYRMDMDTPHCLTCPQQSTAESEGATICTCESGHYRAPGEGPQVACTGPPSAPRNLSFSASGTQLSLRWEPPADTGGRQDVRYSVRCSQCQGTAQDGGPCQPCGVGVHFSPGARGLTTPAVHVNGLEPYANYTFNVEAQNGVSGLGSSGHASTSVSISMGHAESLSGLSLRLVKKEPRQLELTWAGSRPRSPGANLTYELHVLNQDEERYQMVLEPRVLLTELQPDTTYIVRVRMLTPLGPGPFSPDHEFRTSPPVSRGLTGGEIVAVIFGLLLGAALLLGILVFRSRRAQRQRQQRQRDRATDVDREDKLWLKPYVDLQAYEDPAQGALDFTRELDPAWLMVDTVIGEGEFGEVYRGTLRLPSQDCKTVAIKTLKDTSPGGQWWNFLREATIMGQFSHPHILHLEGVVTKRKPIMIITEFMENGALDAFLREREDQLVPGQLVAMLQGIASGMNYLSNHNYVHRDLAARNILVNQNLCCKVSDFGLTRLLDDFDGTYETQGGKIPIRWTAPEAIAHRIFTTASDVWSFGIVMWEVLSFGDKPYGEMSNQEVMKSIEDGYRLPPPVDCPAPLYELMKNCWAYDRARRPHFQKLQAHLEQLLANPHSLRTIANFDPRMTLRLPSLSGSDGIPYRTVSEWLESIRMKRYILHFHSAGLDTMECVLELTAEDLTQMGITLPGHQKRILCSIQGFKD

Cn1cncc1[C@@](O)(COc1ccc(C#N)cc1-c1ccc(OC(F)(F)F)cc1)c1ccc(C#N)cc1 — remaining binding (cell-free assay, competition with immobilised ligand; 1 µM): 93%
COc1ncccc1-c1cnn2ccc(N3CCN(C(=O)OC(C)C)CC3)nc12 — remaining binding (binding, competition with immobilised ligand; 1 µM): 84%
Cn1cc(-c2cccc(N3CCc4c(sc5c4CC(C)(C)C5)C3=O)c2CO)cc(Nc2ccncn2)c1=O — inhibition (enzyme activity, inhibitor; 1 µM): 3%
O=c1[nH]c2ccccc2n1C1CCN(Cc2ccc(-c3[nH]c4cc5ncnc5cc4nc3-c3ccccc3)cc2)CC1 — remaining signal (cell-free assay; 0.5 µM): 84.4%
Cc1nn(C)cc1-c1nc2c(N3CCN(Cc4ccc(Cl)cc4)CC3)c(Cl)cnc2[nH]1 — remaining binding (binding, competition with immobilised ligand; 1 µM): 90%
Nc1ncc(-c2nc(N3CCOCC3)nc(N3CCOCC3)n2)c(C(F)F)n1 — remaining binding (cell-free assay, competition with immobilised ligand; 10 µM): 68%
COc1cc(Nc2ncc(F)c(Nc3ccc4c(n3)NC(=O)C(C)(C)O4)n2)cc(OC)c1OC — inhibition (binding, competition with immobilised ligand; 10 µM): 98%
Cn1cc(-c2cc(F)cc(N3CCn4c(cc5c4CCCC5)C3=O)c2CO)cc(Nc2ccc(N3CCN(C4COC4)CC3)cn2)c1=O — inhibition (enzyme activity, inhibitor; 0.1 µM): 19%
CC(C)(C)c1cc(C=C(C#N)C#N)cc(Br)c1O — remaining activity (enzyme activity, inhibitor; 0.5 µM): 85.1%
